Experimental data pooled from the literature.
Compare with care: the assays were run in different laboratories.
Target: Mitogen-activated protein kinase kinase kinase 13 (MAP3K13, Homo sapiens, UniProt O43283)
Residues used in one study (O43283 1-966): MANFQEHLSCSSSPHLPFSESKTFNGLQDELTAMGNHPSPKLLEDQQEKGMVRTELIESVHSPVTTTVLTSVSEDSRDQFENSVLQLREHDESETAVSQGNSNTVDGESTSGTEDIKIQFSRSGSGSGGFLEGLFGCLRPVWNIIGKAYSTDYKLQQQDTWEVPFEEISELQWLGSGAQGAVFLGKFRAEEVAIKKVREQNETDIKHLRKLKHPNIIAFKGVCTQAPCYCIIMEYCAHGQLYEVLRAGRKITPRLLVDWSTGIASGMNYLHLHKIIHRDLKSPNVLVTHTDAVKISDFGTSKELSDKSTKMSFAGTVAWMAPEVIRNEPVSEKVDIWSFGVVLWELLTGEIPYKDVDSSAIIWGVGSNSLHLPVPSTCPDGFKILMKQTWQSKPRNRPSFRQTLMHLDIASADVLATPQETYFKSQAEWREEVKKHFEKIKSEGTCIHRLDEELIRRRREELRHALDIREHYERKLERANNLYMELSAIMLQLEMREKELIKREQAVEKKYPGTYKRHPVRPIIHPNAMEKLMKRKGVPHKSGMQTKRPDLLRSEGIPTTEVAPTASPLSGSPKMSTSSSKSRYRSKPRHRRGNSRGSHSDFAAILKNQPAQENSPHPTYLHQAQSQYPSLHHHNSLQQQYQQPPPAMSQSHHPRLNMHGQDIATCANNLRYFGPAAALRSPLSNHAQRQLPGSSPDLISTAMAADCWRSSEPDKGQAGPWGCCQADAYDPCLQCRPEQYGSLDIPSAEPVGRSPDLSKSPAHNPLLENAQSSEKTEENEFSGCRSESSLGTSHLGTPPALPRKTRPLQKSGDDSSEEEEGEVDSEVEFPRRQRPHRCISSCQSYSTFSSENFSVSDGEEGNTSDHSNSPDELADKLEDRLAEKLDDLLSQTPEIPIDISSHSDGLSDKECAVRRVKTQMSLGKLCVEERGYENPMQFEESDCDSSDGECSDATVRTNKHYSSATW

SMILES | read-out | method | concentration | remaining binding [%]
COc1cnc(Nc2cccc(S(N)(=O)=O)c2)nc1N1CCN(c2ccccc2)CC1 | binding | competition with immobilised ligand | 1 µM | 96
CN(C)c1ncc(F)c(-c2cnn3ncccc23)n1 | binding |  | 1 µM | 90
COCCOc1nc(-c2ccc(Cl)nc2)nc2c1CN(C(=O)c1ncn3ccccc13)CC2 | cell-free assay | competition with immobilised ligand | 0.1 µM | 87
O=C(NCCCN1CCOCC1)c1ccc(Nc2nccc(-c3cc4ccccc4s3)n2)cc1 | binding | competition with immobilised ligand | 1 µM | 79
F[C@@H]1CCN(c2nccc(-c3cnn4ncccc34)n2)C1 | binding |  | 1 µM | 100
COc1cc(-c2cn(C3CCc4c(F)cccc4N(CC(F)(F)F)C3=O)nn2)ccc1-n1cnc(C)c1 (centres unmarked) | cell-free assay | competition with immobilised ligand | 1 µM | 75
O=C(c1ccc(Nc2ncc(Cl)c(-c3cc4ccccc4s3)n2)cc1)N1CCC(N2CCCC2)CC1 | binding | competition with immobilised ligand | 1 µM | 46
O=C(Nc1c[nH]nc1C(=O)NC1CCNCC1)c1cc(F)cc(F)c1 | binding | competition with immobilised ligand | 1 µM | 100
CN(c1nccc(-c2cnn3ncccc23)n1)C1CC1 | binding |  | 1 µM | 18
CC(=O)N1CCC(c2ccc(C(=O)NC(=N)N)cc2C(F)(F)F)CC1 | cell-free assay | competition with immobilised ligand | 1 µM | 100
C[C@@H]1CCN(c2nccc(-c3cnn4ncccc34)n2)C1 | binding |  | 1 µM | 71
CC(=O)C1=C(C)N(c2cccc(C(F)(F)F)c2)C(=O)N[C@@H]1c1ccc(C#N)nc1 | cell-free assay | competition with immobilised ligand | 1 µM | 92.4
COc1ncc2cc3ccccc3nc2c1C#N | cell-free assay | competition with immobilised ligand | 5 µM | 92
CN1CCN(c2cnc3c(C4CCN(C(=O)c5ccc(OC(F)(F)F)cc5N)CC4)ncnc3c2)CC1 | cell-free assay | competition with immobilised ligand | 1 µM | 100
CN(C)c1nccc(-c2cnn3ncccc23)n1 | binding |  | 1 µM | 85
CCN1CCN(Cc2ccc(C(=O)Nc3ccc(C)c(Oc4ccc5c(c4)CC(=O)N5)c3)cc2C(F)(F)F)CC1 | binding | competition with immobilised ligand | 1 µM | 100
CC1CCCN1c1nccc(-c2cnn3ncccc23)n1 (centres unmarked) | binding |  | 1 µM | 100
CNC(=O)[C@@H]1CC[C@@H](n2c(-c3ccc4cnccc4c3)nc3ccc(C(=O)NCc4cccc(C(N)=O)c4)cc32)C1 | binding | competition with immobilised ligand | 1 µM | 100
O=C(NCCCC1CCCCC1)c1ccc(CNC(=O)c2cnn(-c3ccccc3)c2C(F)(F)F)cc1 | cell-free assay | competition with immobilised ligand | 0.1 µM | 100
Cc1cnc(Nc2ccc(C(=O)N3CCC(N4CCCC4)CC3)cc2)nc1-c1cc2ccccc2s1 | binding | competition with immobilised ligand | 1 µM | 25
